Bioassay records from PubChem BioAssay.
Sampled rows, rich in hits. Any-hit rate of the full collection: about 1.2%.
Furin inh: inhibitors of human furin; purified furin, fluorogenic substrate cleavage; inhibition, % at 20 µM or 30 µM; 220,000 tested, 0.061% active; AID 463115; in the data active = inhibition above about 25%
Target sequence (P09958 108-714 limits assumed): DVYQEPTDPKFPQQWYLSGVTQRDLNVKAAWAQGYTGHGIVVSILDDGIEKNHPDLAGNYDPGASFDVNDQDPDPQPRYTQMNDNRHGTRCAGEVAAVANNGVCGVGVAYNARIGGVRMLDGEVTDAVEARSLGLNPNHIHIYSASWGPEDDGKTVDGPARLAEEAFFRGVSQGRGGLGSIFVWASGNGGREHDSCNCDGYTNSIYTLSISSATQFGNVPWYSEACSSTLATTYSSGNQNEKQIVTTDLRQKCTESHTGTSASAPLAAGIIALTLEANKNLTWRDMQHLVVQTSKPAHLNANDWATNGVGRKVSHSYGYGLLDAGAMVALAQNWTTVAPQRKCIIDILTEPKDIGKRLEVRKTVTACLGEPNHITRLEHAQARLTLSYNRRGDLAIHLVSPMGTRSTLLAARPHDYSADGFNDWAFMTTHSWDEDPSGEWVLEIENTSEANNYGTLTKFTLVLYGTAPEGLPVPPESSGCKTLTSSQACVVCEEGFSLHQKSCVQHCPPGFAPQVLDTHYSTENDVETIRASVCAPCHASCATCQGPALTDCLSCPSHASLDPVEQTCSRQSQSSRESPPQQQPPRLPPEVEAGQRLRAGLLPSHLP
KLK5 inh: kallikrein 5 (human) inhibition; Q9Y337; recombinant hK5, fluorogenic AMC substrate cleavage; inhibition, % at 5 µM; 210,000 tested, 0.59% active; AID 873;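 active = inhibition of 40% or more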;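 note: 0% = enzyme controls without compound and 100% = no-enzyme blanks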
thrombin 1536: blocks human thrombin protease activity. P00734. alpha-thrombin, Boc-VPR-AMC fluorogenic substrate cleavage. inhibition, % at 5 µM. 220,000 tested, 0.26% active. AID 1046;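 active = inhibition at or above 40%; inactive = inhibition below 40%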;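 note: 0% = enzyme with no compound and 100% = wells without enzyme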
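Material: Human alpha-thrombin protein | Buffer or medium: pH 7.5 Tris-saline with Tween 20 | Reagent: Boc-VPR-AMC substrate, 15 µM final | Schedule: Reaction at ambient temperature | Detection: AMC fluorescence at 355 nm excitation and 460 nm emission | Evaluation: Percent inhibition scaled between no-compound controls and no-enzyme blanks | Controls: no-compound enzyme wells and no-enzyme blanks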
PERK inhibitor: human PERK inhibition, primary cell-based screen; Q9NZJ5; CHO PERK-DD fusion, SEAP luminescence translation reporter; inhibition, % at 5.6 µM; 220,000 tested, 0.17% active;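 active = inhibition above the mean inhibition of all tested compounds plus 3 SD, set separately per screening campaign, cut at about 2.9% in these data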;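 note: PERK kinase domain activated by AP20187 dimerizer at 100 nM; 0% = DMSO with dimerizer and 100% = rapamycin at 8.4 µM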
FXIIa inh 1536: blocks human coagulation factor XIIa protease activity; P00748; purified FXIIa, Boc-QGR-AMC fluorogenic substrate, 2 h; inhibition, % at 5 µM; 220,000 tested, 0.3% active; in the data active = inhibition above about 40%;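 note: 0% = enzyme with no compound and 100% = blank without enzyme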
FXIa inh: blocks human coagulation factor XIa protease activity; P03951; inhibition, % at 5 µM; purified FXIa, Boc-Glu-Ala-Arg-AMC fluorogenic substrate; AID 798; 220,000 tested, 0.14% active;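 active = inhibition of at least 40%; inactive = inhibition below 40%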;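 note: fluorescence of freed AMC excited at 355 nm; 0% = enzyme without compound and 100% = no enzyme blank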
Active calls of the source: *.

How did COc1ccc(NC(=O)c2ccco2)cc1NC(=O)c1cc2ccccc2o1 do in these assays?
Furin inh: -14; KLK5 inh: 54*; thrombin 1536: 21; PERK inhibitor: -1; FXIIa inh 1536: 3; FXIa inh: -1

How did O=C(NCc1ccc2c(c1)OCO2)c1c[nH]c2ccc(S(=O)(=O)N3CCOCC3)cc2c1=O do in these assays?
Furin inh: -11; KLK5 inh: -12; thrombin 1536: 55*; PERK inhibitor: 0; FXIIa inh 1536: 13; FXIa inh: 6

How did CCOC(=O)C(C(=O)NCC1CCCO1)C1CCCCC1 (stereo not given) do in these assays?
Furin inh: 28*; KLK5 inh: -6; thrombin 1536: -1; PERK inhibitor: 0; FXIIa inh 1536: 11; FXIa inh: 3

How did O=C(NCc1ccccc1)NC(=O)c1ccncc1 do in these assays?
Furin inh: -13; KLK5 inh: 40*; thrombin 1536: 3; PERK inhibitor: 1; FXIIa inh 1536: 19; FXIa inh: 3

How did CN(C(=O)CSc1nnnn1-c1ccc(O)cc1)C1CCS(=O)(=O)C1 (stereo not given) do in these assays?
Furin inh: -5; KLK5 inh: -2; thrombin 1536: -7; PERK inhibitor: 0; FXIIa inh 1536: 4; FXIa inh: -2

Results for COc1ccc(C(=O)c2oc3ccccc3c2N)cc1 ?
Furin inh: -12; KLK5 inh: 7; thrombin 1536: 0; PERK inhibitor: 1; FXIIa inh 1536: 9; FXIa inh: 8

How did Cc1ccnc2nc(C(=O)OCC(=O)NC(=O)NCc3ccco3)nn12 do in these assays?
Furin inh: -16; KLK5 inh: -1; thrombin 1536: -14; PERK inhibitor: 1; FXIIa inh 1536: 4; FXIa inh: -4

Results for CC(C)CC1NC(=O)N(CC(=O)NC2CCCc3ccccc32)C1=O (stereo not given) ?
Furin inh: -16; KLK5 inh: 2; thrombin 1536: -8; PERK inhibitor: 1; FXIIa inh 1536: 6; FXIa inh: 6

Results for OCc1c(Cl)nc2ccccn12 ?
Furin inh: -3; KLK5 inh: 19; thrombin 1536: -5; PERK inhibitor: 0; FXIIa inh 1536: 17; FXIa inh: 3

Results for O=C(/C=C/c1cccs1)NCc1ccccc1 ?
Furin inh: -29; KLK5 inh: 9; thrombin 1536: -4; PERK inhibitor: 1; FXIIa inh 1536: 1; FXIa inh: 0

How did CCOC(=O)c1ccccc1Oc1c(F)c(F)nc(NCCO)c1F do in these assays?
Furin inh: -12; KLK5 inh: 42*; thrombin 1536: 42*; PERK inhibitor: 0; FXIIa inh 1536: 19; FXIa inh: 5

What do the screens show for `COc1ccc(NC(=S)NCCN2CCC(C)CC2)cc1Cl`?
Furin inh: -17; thrombin 1536: -9; PERK inhibitor: -1; FXIIa inh 1536: 6; FXIa inh: -2

Results for COc1ccc(C2OC(=O)C(C)(C)C(=O)C2(C)C)cc1OC (stereo not given) ?
Furin inh: -21; KLK5 inh: 4; thrombin 1536: 2; PERK inhibitor: 0; FXIIa inh 1536: 10; FXIa inh: 2

Results for Cc1ccc(S(=O)(=O)NCCCN2CCOCC2)cc1C ?
Furin inh: -27; KLK5 inh: -2; thrombin 1536: -2; PERK inhibitor: 1; FXIIa inh 1536: 9; FXIa inh: 4

Results for CCCc1nc2n[nH]c(N)c2c2c1CCCC2 ?
Furin inh: -12; KLK5 inh: -31; thrombin 1536: 0; PERK inhibitor: 1; FXIIa inh 1536: 16; FXIa inh: 15

How did Cc1cccc(Nc2nc(N)nc(CCl)n2)c1 do in these assays?
Furin inh: -2; KLK5 inh: 33; thrombin 1536: 49*; PERK inhibitor: -1; FXIIa inh 1536: 19; FXIa inh: 30

How did O=C(Nc1ccc(Cl)c(C(F)(F)F)c1)C(=O)N1CCCCC1 do in these assays?
Furin inh: -4; KLK5 inh: 0; thrombin 1536: -10; PERK inhibitor: 0; FXIIa inh 1536: 7; FXIa inh: 4

How did COc1cccc(C(=O)Nc2cc(C(=O)NCCc3ccccc3)ccc2Cl)c1 do in these assays?
Furin inh: -18; KLK5 inh: -1; thrombin 1536: -4; PERK inhibitor: 0; FXIIa inh 1536: 11; FXIa inh: 4

What do the screens show for `COc1ccc(NC(=O)COC(=O)Cc2c(F)cccc2Cl)cc1`?
Furin inh: -19; KLK5 inh: -7; thrombin 1536: -22; PERK inhibitor: 0; FXIIa inh 1536: 2; FXIa inh: -12

Results for CC(C)Nc1nc(NC(C)C)nc(N(C#N)C(C)C(=O)N(C)C)n1 (stereo not given) ?
Furin inh: -5; KLK5 inh: -6; thrombin 1536: 1; PERK inhibitor: 0; FXIIa inh 1536: 11; FXIa inh: 4

What do the screens show for `CC(NC=C1C(=O)OC(C)(C)OC1=O)C(=O)O` (stereo not given)?
Furin inh: -16; thrombin 1536: 2; PERK inhibitor: 3.3*; FXIIa inh 1536: 5; FXIa inh: -1

How did Cc1[nH]c(=O)[nH]c(=O)c1/C=N/NC(=O)[C@H](C)N do in these assays?
Furin inh: -6; KLK5 inh: 52*; thrombin 1536: 25; PERK inhibitor: 1; FXIIa inh 1536: 40; FXIa inh: 18

Results for O=C(c1nc2ccccn2c1CNCCn1ccc2ccccc21)N1CCOCC1 ?
Furin inh: -14; KLK5 inh: -2; thrombin 1536: -7; PERK inhibitor: -1; FXIIa inh 1536: 2; FXIa inh: -2

What do the screens show for `Cc1ccc(C)n1-c1ccc(-c2nnco2)cc1`?
Furin inh: -31; KLK5 inh: 21; thrombin 1536: 40*; PERK inhibitor: 1; FXIIa inh 1536: -5; FXIa inh: 1

What do the screens show for `Cn1c(=O)c2cc(NC(=O)c3ccccc3Cl)c(=O)oc2n(C)c1=O`?
Furin inh: -8; KLK5 inh: -8; thrombin 1536: 80*; PERK inhibitor: 0; FXIIa inh 1536: 24; FXIa inh: 34

What do the screens show for `COc1ccccc1C(=O)n1nc(-c2ccccc2)nc1NCc1ccco1`?
Furin inh: 7; KLK5 inh: -5; thrombin 1536: 85*; PERK inhibitor: -1; FXIIa inh 1536: 13; FXIa inh: 5

What do the screens show for `Cc1ccc(CNC(=S)Nc2cc(C)ccc2OC(F)F)cc1`?
Furin inh: -13; KLK5 inh: -11; thrombin 1536: -1; PERK inhibitor: 1; FXIIa inh 1536: -4; FXIa inh: -7

How did O=C(OCCCN1CCOCC1)c1ccc(O)c(O)c1 do in these assays?
Furin inh: -20; KLK5 inh: 1; thrombin 1536: 3; PERK inhibitor: 3.4*; FXIIa inh 1536: 10; FXIa inh: 3

What do the screens show for `O=C(C[n+]1cccc(CNC(=O)c2ccc(OC(F)F)cc2)c1)Nc1cc(C(F)(F)F)ccc1Cl`?
Furin inh: -21; KLK5 inh: 61*; thrombin 1536: 36; PERK inhibitor: 0; FXIIa inh 1536: 24; FXIa inh: 10

Results for CCOC(=O)c1sc(NC(=O)C2C3C=CC(C3)C2C(=O)O)nc1C (stereo not given) ?
Furin inh: -4; KLK5 inh: -2; thrombin 1536: -3; PERK inhibitor: 3.4*; FXIIa inh 1536: 9; FXIa inh: 3
